{
  "source": "PubChem BioAssay",
  "note": "The source made the active and inactive calls.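 How the source made its calls, unless noted: active means potentiation averaged over duplicate wells exceeding buffer-only control mean by more than 3 SD; inactive means the rest.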",
  "data": [
    {"system": "not listed separately", "assay": "nonspecific flux increase, KCNQ1-free cells – parental CHO cells, counter-screen for KCNQ1 potentiator project (AID 493006;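 active means duplicate-averaged activation above buffer control mean plus 5 SD of those controls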)", "details": "parental CHO-K1 cells, FluxOR thallium flux, at 10 µM; hits give high values", "how_it_was_run": "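Assay system: Untransfected host CHO-K1 cells with FluxOR thallium dye | Probe or stimulus: Potassium/thallium depolarization pulse | Schedule: Overnight 37 °C plating, 90 min RT dye, 20 min compound | Detection: Kinetic thallium-flux fluorescence | Read-out: Max-minus-min fluorescence over baseline, percent of buffer-to-R-L3 span | Benchmarks: Low control buffer, high control R-L3 activator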", "values": [
      {"compound": "O=C(O)C1C2CCC(O2)C1C(=O)NCCC1=CCCCC1", "note": "(stereo not given)", "outcome": "inactive"},
      {"compound": "COc1ccccc1C(=O)OCC(=O)Nc1ccc(Cl)cn1", "outcome": "inactive"},
      {"compound": "Cc1ccnc(NC(=S)NC(=O)c2cncc(Br)c2)c1", "outcome": "inactive"},
      {"compound": "COc1cccc(N=Nc2ccc(O)c3ncccc23)c1", "activation": "166% (active)"},
      {"compound": "COc1cc2c3nnc(-c4ccccc4)c-3cn(Cc3ccc(F)cc3)c2cc1OC", "outcome": "inactive"},
      {"compound": "O=C(Nc1nccs1)c1ccc(-c2ccc(F)c(Cl)c2)o1", "outcome": "inactive"},
      {"compound": "S=c1nn[nH]n1C12CC3CC(CC(C3)C1)C2", "activation": "206% (active)"},
      {"compound": "NC(=O)NC(=O)C[n+]1cccc(/C=N/O)c1", "outcome": "inactive"},
      {"compound": "Cc1ccccc1NC1=NC(=S)N(c2ccccc2)C12CCCCC2", "activation": "176% (active)"},
      {"compound": "CC(C)C(=O)Nc1c(O)c2ccccc2[nH]c1=O", "outcome": "inactive"},
      {"compound": "O=C(N/N=C1/C(=O)c2cccc3cccc1c23)c1ccc(Cl)cc1", "activation": "145% (active)"},
      {"compound": "Cc1ccc(-n2c(=S)[nH]c3sc4c(c3c2=O)CCC4)cc1", "activation": "158% (active)"},
      {"compound": "Cc1ccc(NC(=O)C(=O)NNC(=O)c2ccccc2C)cc1Cl", "activation": "304% (active)"},
      {"compound": "CN1CCN(S(=O)(=O)c2cccc(C(=O)Nc3cc(Cl)ccc3N3CCOCC3)c2)CC1", "outcome": "inactive"},
      {"compound": "COCCN(Cc1cc2cc3c(cc2nc1Cl)OCO3)C(=O)c1ccc(C)cc1", "outcome": "inactive"},
      {"compound": "c1ccc2[nH]c(-c3ccc4c(c3)OCO4)nc2c1", "outcome": "inactive"},
      {"compound": "CC(C)(C)c1ccc2c(c1)OC(C(=O)N/N=C\\c1ccccn1)CO2", "note": "(stereo not given)", "outcome": "inactive"},
      {"compound": "COc1ccccc1C(=O)Nc1ccnn1C1CCN(CCCC2CCCC2)CC1", "outcome": "inactive"},
      {"compound": "S=c1[nH]nc(-c2cccs2)n1/N=C/c1c(Cl)cccc1Cl", "outcome": "inactive"},
      {"compound": "CCNC(=S)/N=C(\\N)Nc1nc(C)c2cc(C)ccc2n1", "outcome": "inactive"},
      {"compound": "CC1Cc2ccccc2N1C(=S)NC(=O)c1ccc(Cl)cc1Cl", "note": "(stereo not given)", "activation": "214% (active)"},
      {"compound": "CCc1cccc(C)c1NC(=O)c1ccc2nc(N3CCOCC3)sc2c1", "outcome": "inactive"},
      {"compound": "CC(=O)Nc1nc2c(F)cccc2s1", "outcome": "inactive"},
      {"compound": "COc1ccc(-c2csc(N(CCCN(C)C)C(=O)c3ccccc3Cl)n2)cc1", "outcome": "inactive"},
      {"compound": "COc1ccc2nc(/N=C/c3c(C)[nH]n(-c4ccc(C)cc4C)c3=O)sc2c1", "activation": "232% (active)"},
      {"compound": "O=C(CC1C(=O)NCCN1Cc1cccc(F)c1)NCCCN1CCCC1=O", "note": "(stereo not given)", "outcome": "inactive"},
      {"compound": "CC(C)(C)CC(C)(C)NCC(O)COCCOc1ccc(Br)cc1", "note": "(stereo not given)", "outcome": "inactive"},
      {"compound": "COc1cccc(-c2nnc(Nc3nc4c(F)cccc4s3)o2)c1", "activation": "278% (active)"},
      {"compound": "Clc1ccc(C(c2ccccc2)N2CCNCC2)cc1", "note": "(stereo not given)", "outcome": "inactive"},
      {"compound": "CC(C)CN=Cc1c(O)c([N+](=O)[O-])cc2oc3c(c12)CCCC3", "outcome": "inactive"},
      {"compound": "CCC(Cc1ccccc1)n1c(=S)[nH]c2ccccc2c1=O", "note": "(stereo not given)", "outcome": "inactive"},
      {"compound": "Cn1c(=S)[nH]c2scc(-c3cccs3)c2c1=O", "activation": "524% (active)"},
      {"compound": "Cc1cccn2c(=O)nc(SCC(=O)N3N=C(c4cccs4)CC3c3ccc(F)cc3)nc12", "note": "(stereo not given)", "outcome": "inactive"},
      {"compound": "COC(=O)c1cc2c(ccc3ccccc32)oc1=O", "outcome": "inactive"},
      {"compound": "C=CCn1c(O)c(N=NC(=S)Nc2ccc(OC)c(Cl)c2)c2ccccc21", "activation": "191% (active)"},
      {"compound": "O=C(Oc1c(-c2ccco2)oc2ccccc2c1=O)c1cccnc1", "outcome": "inactive"},
      {"compound": "CCOC(=O)/C(C)=N/NC(=O)c1ccc([N+](=O)[O-])cc1", "activation": "328% (active)"},
      {"compound": "Fc1ccc2nc(Nc3nc4c(F)cccc4s3)sc2c1", "activation": "144% (active)"},
      {"compound": "O=C(COc1ccccc1[N+](=O)[O-])Nc1cccnc1", "activation": "186% (active)"},
      {"compound": "CN(C)c1oc(-c2ccc(OCc3ccc(Cl)cc3)cc2)nc1C#N", "outcome": "inactive"}
    ]},
    {"target": "Potassium voltage-gated channel subfamily KQT member 1 (Homo sapiens) (UniProt P51787)", "sequence (P51787 whole entry, looked up)": "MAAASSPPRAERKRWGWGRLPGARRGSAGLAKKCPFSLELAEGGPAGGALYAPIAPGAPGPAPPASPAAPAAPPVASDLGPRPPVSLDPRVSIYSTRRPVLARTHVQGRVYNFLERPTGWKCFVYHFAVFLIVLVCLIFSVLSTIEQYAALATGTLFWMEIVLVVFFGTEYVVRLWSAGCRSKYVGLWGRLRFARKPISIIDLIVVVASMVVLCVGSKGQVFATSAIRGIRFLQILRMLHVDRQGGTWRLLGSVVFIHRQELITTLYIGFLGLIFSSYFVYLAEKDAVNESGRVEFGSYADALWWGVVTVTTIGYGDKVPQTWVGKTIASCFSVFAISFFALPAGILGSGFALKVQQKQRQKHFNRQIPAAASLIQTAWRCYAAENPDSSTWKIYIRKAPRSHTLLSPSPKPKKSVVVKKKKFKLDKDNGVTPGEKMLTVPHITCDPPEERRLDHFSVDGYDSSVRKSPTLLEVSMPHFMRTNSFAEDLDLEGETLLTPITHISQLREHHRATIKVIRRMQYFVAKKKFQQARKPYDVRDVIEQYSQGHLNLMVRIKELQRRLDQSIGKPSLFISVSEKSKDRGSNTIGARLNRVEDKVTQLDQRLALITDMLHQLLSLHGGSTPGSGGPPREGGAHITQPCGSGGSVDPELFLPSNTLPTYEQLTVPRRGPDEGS", "assay": "enhancement of KCNQ1 channel thallium flux – FluxOR thallium flux, CHO cells, duplicates, confirmation (AID 493007);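 on outcome: cells depolarized by a potassium plus thallium sulfate stimulus after compound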", "details": "KCNQ1 cell line, FluxOR thallium flux fluorescence, at 10 µM; hits give high values, % of reference activator effect, buffer zero", "how_it_was_run": "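Material: KCNQ1-expressing CHO cell line; Incubation: FluxOR dye loading 90 min, compound exposure 20 min, room temperature; Detection: FluxOR Tl+ flux fluorescence, 10 s baseline plus 110 s recording; Read-out: percent activation between buffer and R-L3 responses; Control set: buffer-only wells as 0% and R-L3 activator as 100%; Replication: duplicate wells per compound.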", "values": [
      {"compound": "O=C(O)C1C2CCC(O2)C1C(=O)NCCC1=CCCCC1", "note": "(stereo not given)", "outcome": "inactive"},
      {"compound": "COc1ccccc1C(=O)OCC(=O)Nc1ccc(Cl)cn1", "outcome": "inactive"},
      {"compound": "Cc1ccnc(NC(=S)NC(=O)c2cncc(Br)c2)c1", "outcome": "inactive"},
      {"compound": "COc1cccc(N=Nc2ccc(O)c3ncccc23)c1", "potentiation": "44% (active)"},
      {"compound": "COc1cc2c3nnc(-c4ccccc4)c-3cn(Cc3ccc(F)cc3)c2cc1OC", "outcome": "inactive"},
      {"compound": "O=C(Nc1nccs1)c1ccc(-c2ccc(F)c(Cl)c2)o1", "outcome": "inactive"},
      {"compound": "S=c1nn[nH]n1C12CC3CC(CC(C3)C1)C2", "potentiation": "51.5% (active)"},
      {"compound": "NC(=O)NC(=O)C[n+]1cccc(/C=N/O)c1", "outcome": "inactive"},
      {"compound": "Cc1ccccc1NC1=NC(=S)N(c2ccccc2)C12CCCCC2", "potentiation": "26% (active)"},
      {"compound": "CC(C)C(=O)Nc1c(O)c2ccccc2[nH]c1=O", "outcome": "inactive"},
      {"compound": "O=C(N/N=C1/C(=O)c2cccc3cccc1c23)c1ccc(Cl)cc1", "potentiation": "83.5% (active)"},
      {"compound": "Cc1ccc(-n2c(=S)[nH]c3sc4c(c3c2=O)CCC4)cc1", "potentiation": "42.5% (active)"},
      {"compound": "Cc1ccc(NC(=O)C(=O)NNC(=O)c2ccccc2C)cc1Cl", "potentiation": "112% (active)"},
      {"compound": "CN1CCN(S(=O)(=O)c2cccc(C(=O)Nc3cc(Cl)ccc3N3CCOCC3)c2)CC1", "outcome": "inactive"},
      {"compound": "COCCN(Cc1cc2cc3c(cc2nc1Cl)OCO3)C(=O)c1ccc(C)cc1", "outcome": "inactive"},
      {"compound": "c1ccc2[nH]c(-c3ccc4c(c3)OCO4)nc2c1", "outcome": "inactive"},
      {"compound": "CC(C)(C)c1ccc2c(c1)OC(C(=O)N/N=C\\c1ccccn1)CO2", "note": "(stereo not given)", "outcome": "inactive"},
      {"compound": "COc1ccccc1C(=O)Nc1ccnn1C1CCN(CCCC2CCCC2)CC1", "outcome": "inactive"},
      {"compound": "S=c1[nH]nc(-c2cccs2)n1/N=C/c1c(Cl)cccc1Cl", "potentiation": "30% (active)"},
      {"compound": "CCNC(=S)/N=C(\\N)Nc1nc(C)c2cc(C)ccc2n1", "outcome": "inactive"},
      {"compound": "CC1Cc2ccccc2N1C(=S)NC(=O)c1ccc(Cl)cc1Cl", "note": "(stereo not given)", "potentiation": "91.5% (active)"},
      {"compound": "CCc1cccc(C)c1NC(=O)c1ccc2nc(N3CCOCC3)sc2c1", "outcome": "inactive"},
      {"compound": "CC(=O)Nc1nc2c(F)cccc2s1", "outcome": "inactive"},
      {"compound": "COc1ccc(-c2csc(N(CCCN(C)C)C(=O)c3ccccc3Cl)n2)cc1", "outcome": "inactive"},
      {"compound": "COc1ccc2nc(/N=C/c3c(C)[nH]n(-c4ccc(C)cc4C)c3=O)sc2c1", "potentiation": "113% (active)"},
      {"compound": "O=C(CC1C(=O)NCCN1Cc1cccc(F)c1)NCCCN1CCCC1=O", "note": "(stereo not given)", "outcome": "inactive"},
      {"compound": "CC(C)(C)CC(C)(C)NCC(O)COCCOc1ccc(Br)cc1", "note": "(stereo not given)", "outcome": "inactive"},
      {"compound": "COc1cccc(-c2nnc(Nc3nc4c(F)cccc4s3)o2)c1", "potentiation": "91.5% (active)"},
      {"compound": "Clc1ccc(C(c2ccccc2)N2CCNCC2)cc1", "note": "(stereo not given)", "outcome": "inactive"},
      {"compound": "CC(C)CN=Cc1c(O)c([N+](=O)[O-])cc2oc3c(c12)CCCC3", "outcome": "inactive"},
      {"compound": "CCC(Cc1ccccc1)n1c(=S)[nH]c2ccccc2c1=O", "note": "(stereo not given)", "potentiation": "19% (active)"},
      {"compound": "Cn1c(=S)[nH]c2scc(-c3cccs3)c2c1=O", "potentiation": "218% (active)"},
      {"compound": "Cc1cccn2c(=O)nc(SCC(=O)N3N=C(c4cccs4)CC3c3ccc(F)cc3)nc12", "note": "(stereo not given)", "outcome": "inactive"},
      {"compound": "COC(=O)c1cc2c(ccc3ccccc32)oc1=O", "outcome": "inactive"},
      {"compound": "C=CCn1c(O)c(N=NC(=S)Nc2ccc(OC)c(Cl)c2)c2ccccc21", "potentiation": "57% (active)"},
      {"compound": "O=C(Oc1c(-c2ccco2)oc2ccccc2c1=O)c1cccnc1", "potentiation": "39.5% (active)"},
      {"compound": "CCOC(=O)/C(C)=N/NC(=O)c1ccc([N+](=O)[O-])cc1", "potentiation": "157% (active)"},
      {"compound": "Fc1ccc2nc(Nc3nc4c(F)cccc4s3)sc2c1", "potentiation": "69.5% (active)"},
      {"compound": "O=C(COc1ccccc1[N+](=O)[O-])Nc1cccnc1", "potentiation": "41.5% (active)"},
      {"compound": "CN(C)c1oc(-c2ccc(OCc3ccc(Cl)cc3)cc2)nc1C#N", "outcome": "inactive"}
    ]}
  ]
}
